Reference: ChEMBL document CHEMBL1125898, “Synthesis and biological activity of 2'-deoxy-4'-thio pyrimidine nucleosides” (J Med Chem, 1991)

What was measured:
[1] = system: HEp-2; assay: The concentration required to produce a 50% inhibition of clone formation in human epidermoid carcinoma H-Ep-2 cells; type: functional, cell-based
[2] = system: CCRF-CEM; assay: The concentration required to inhibit cell growth to 50% of untreated controls in human T-cell leukemia CCRF-CEM cells; type: functional, cell-based
[3] = system: L1210; assay: The concentration required to produce a 50% reduction in the rate of cell proliferation in murine leukemia L1210 cells; type: functional, cell-based; conditions: Mus musculus
[4] = system: HEp-2; assay: The concentration required to produce a 50% inhibition of clone formation in human epidermoid carcinoma H-Ep-2 cells; NA=no cytotoxicity at 160 uM; type: functional, cell-based
Summary of the method: (§1)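 Highest concentration tested was 160 μM. IC50 is the concentration giving a 50% inhibition of clone formation (H-Ep-2) or a 50% reduction in the rate of cell proliferation (L1210).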

[5] = system: L1210; assay: The concentration required to produce a 50% reduction in the rate of cell proliferation in murine leukemia L1210 cells; NA=no cytotoxicity at 160 uM; type: functional, cell-based, Mus musculus; summary of the method: as §1

Compound | IC50 [1] | IC50 [2] | IC50 [3] | IC50 [4] | IC50 [5]
Nc1ccn(C2C[C@H](O)[C@@H](CO)S2)c(=O)n1 (stereo not given in full) | < 0.2 µM | 3.5 µM | 1 µM | – | –
O=c1ccn([C@H]2C[C@H](O)[C@@H](CO)S2)c(=O)[nH]1 | 2.1 µM | 4 µM | 2.7 µM | – | –
O=c1ccn(C2CC(O)C(CO)S2)c(=O)[nH]1 (stereo not given) | – | – | – | Not Active | Not Active
Cc1cn([C@@H]2C[C@H](O)[C@@H](CO)S2)c(=O)[nH]c1=O | 25 µM | – | 66 µM | – | –
Nc1ccn([C@H]2C[C@H](O)[C@@H](CO)S2)c(=O)n1 [4'-THIO-2'-DEOXYCYTIDINE] | < 0.2 µM | – | 1.2 µM | – | –
Cc1cn([C@H]2C[C@H](O)[C@@H](CO)S2)c(=O)[nH]c1=O [4'-THIOTHYMIDINE] | 0.14 µM | 0.67 µM | 0.12 µM | – | –
